This note sets out measurements from ChEMBL document CHEMBL2062366, “Synthesis and biological evaluation of purpurealidin E-derived marine sponge metabolites: aplysamine-2, aplyzanzine A, and suberedamines A and B” (2012).

This experiment deals with Mycobacterium tuberculosis. As to the kind of experiment: Antimycobacterial activity against Mycobacterium bovis BCG after 2 weeks by spot culture growth inhibition assay. It is filed as functional. The conditions noted are these: variant bovis BCG. The gist of the method:
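BCG grown in rolling bottles in 7H9 + 10% ADC + 0.05% Tween 80 to midexponential phase, quality-checked by Ziehl−Neelsen staining. Culture diluted to 10³ cfu/mL; 10 μL spotted onto 7H10 agar + 10% OADC containing compound, 37 °C for 2 weeks. Controls: DMSO (negative), isoniazid (positive). MIC = lowest concentration with no growth.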

Converted amounts (≈) assume the structure as drawn. The source made the active and inactive calls.

The MIC is the smallest concentration in the dilution series that meets the test's criterion for growth inhibition. In turn, `COc1ccc(C/C(=N\O)C(=O)NCCc2cc(Br)c(OCCCN(C)C)c(Br)c2)cc1Br` displayed an MIC (336 h) of 25 µg/mL (≈ 38.4 µM).

For the molecule `CN(C)CCCOc1c(Br)cc(CCN)cc1Br`, the MIC entry was “inactive”.

Take `CNC(Cc1cc(Br)c(OC)c(Br)c1)C(=O)NCCCOc1c(Br)cc(CCN(C)C)cc1Br.Cl` (stereo unspecified) [ANOMOIAN A]: the MIC (336 h) came to 25 µg/mL.

For the setting “336 h”, `COc1c(Br)cc(C[C@@H](C(=O)NCCc2cc(Br)c(OCCCN(C)C)c(Br)c2)N(C)C)cc1Br` [APLYZANZINE A] came in with a minimum inhibitory concentration (MIC) of 25 µg/mL (≈ 33.6 µM).

As for `COc1ccc(C[C@H](N)C(=O)NCCc2cc(Br)c(OCCCN(C)C)c(Br)c2)cc1Br` [SUBEREDAMINE A], the MIC (336 h) amounted to 50 µg/mL (≈ 78.6 µM).

On to `CN[C@@H](Cc1ccc(OC)c(Br)c1)C(=O)NCCc1cc(Br)c(OCCCN(C)C)c(Br)c1` [SUBEREDAMINE B], for which the MIC (336 h) was found to be 40 µg/mL (≈ 61.5 µM).
